Columns and labels:
[1] = Stability of the compound in simulated human duodenal fluid up to 1500 mins by HPLC analysis; format: ADME; details: 25 h
[2] = Stability of the compound in simulated human gastric juices up to 1500 mins by HPLC analysis; format: ADME, Gastric juice; details: 25 h
[3] = test system: Caco-2; assay: Apparent permeability from apical to basolateral side of human Caco2 cells; format: ADME, cell-based
In short: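 Transport measured across the epithelial monolayer. Samples were drawn from the acceptor reservoir at 0, 30, 60 and 120 min, and fresh buffer was added each time to keep the volume constant. The donor solution was sampled at 120 min. Caffeine was run in two wells in the apical-to-basolateral direction as a routine control.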

[4] = test system: Clostridium perfringens; assay: Prodrug activation in Clostridium perfringens assessed as prednisolone release under anaerobic conditions at 50 uM up to 24 hrs by HPLC analysis; format: organism-based
In short: (§1)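 C. perfringens grown overnight on brain heart infusion (BHI) agar, then colonies were suspended in BHI broth to OD600 0.9–1.1. Compound incubated in the suspension under anaerobic conditions, pH 7.4, 37 °C, with a no-bacteria BHI control. Aliquots taken at 0, 2, 4, 6 and 24 h and centrifuged at 10,000 rpm for 10 min. Supernatants were stored at −20 °C, then HPLC for prodrug and released parent drug (n = 3).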

[5] = Metabolic stability in brain heart infusion medium up to 24 hrs by HPLC analysis; format: ADME, tissue-based
In short: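 Prodrug was incubated in BHI medium without bacteria under anaerobic conditions at pH 7.4 and 37 °C. Aliquots were taken at 0, 2, 4, 6 and 24 h and centrifuged at 10,000 rpm for 10 min. Supernatants were stored at −20 °C, then analysed by an HPLC method that resolves BHI components from prodrug and activation byproducts; n = 3.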

[6] = test system: Clostridium perfringens; assay: Prodrug activation in Clostridium perfringens assessed as celecoxib release under anaerobic conditions at 50 uM up to 24 hrs by HPLC analysis; format: organism-based; in short: as §1

CCCC1O[C@@H]2C[C@H]3[C@@H]4CCC5=CC(=O)C=C[C@]5(C)[C@H]4[C@@H](O)C[C@]3(C)[C@]2(C(=O)COC(=O)CCc2ccccc2[N+](=O)[O-])O1 (stereo not given in full)
Stability [1]: Stable
Stability [2]: Stable
Papp [3]: impermeable
Drug metabolism [4]: Not Active
Stability [5]: Stable

C[C@]12C=CC(=O)C=C1CC[C@@H]1[C@@H]2[C@@H](O)C[C@@]2(C)[C@H]1CC[C@]2(O)C(=O)COC(=O)Cc1ccccc1[N+](=O)[O-]
Stability [1]: Stable
Stability [2]: Stable
Drug metabolism [4]: Active
Stability [5]: Stable

CCCC1O[C@@H]2C[C@H]3[C@@H]4CCC5=CC(=O)C=C[C@]5(C)[C@H]4[C@@H](O)C[C@]3(C)[C@]2(C(=O)COC(=O)Cc2ccccc2[N+](=O)[O-])O1 (stereo not given in full)
Stability [1]: Stable
Stability [2]: Stable
Papp [3]: permeable
Drug metabolism [4]: Active
Stability [5]: Stable

Cc1ccc(-c2cc(C(F)(F)F)nn2-c2ccc(S(=O)(=O)NC(=O)CCc3ccccc3)cc2)cc1
Drug metabolism [6]: Not Active
Stability [5]: Stable

Cc1ccc(-c2cc(C(F)(F)F)nn2-c2ccc(S(=O)(=O)NC(=O)CCc3ccccc3[N+](=O)[O-])cc2)cc1
Stability [1]: Stable
Stability [2]: Stable
Papp [3]: permeable
Stability [5]: Stable

C[C@]12C=CC(=O)C=C1CC[C@@H]1[C@@H]2[C@@H](O)C[C@@]2(C)[C@H]1CC[C@]2(O)C(=O)COC(=O)CCc1ccccc1[N+](=O)[O-]
Stability [1]: Stable
Stability [2]: Stable
Drug metabolism [4]: Active
Stability [5]: Stable

Cc1ccc(-c2cc(C(F)(F)F)nn2-c2ccc(S(=O)(=O)NC(=O)Cc3ccccc3[N+](=O)[O-])cc2)cc1
Stability [1]: Stable
Stability [2]: Stable
Papp [3]: permeable
Stability [5]: Stable

C[C@]12C=CC(=O)C=C1CC[C@@H]1[C@@H]2[C@@H](O)C[C@@]2(C)[C@H]1CC[C@]2(O)C(=O)COC(=O)CCc1ccccc1
Drug metabolism [4]: Not Active
Stability [5]: Stable
